Ki and Displacement data for 16 molecules are collected here from ChEMBL document CHEMBL1129451, “Novel potent sigma 1 ligands: N-[omega-(tetralin-1-yl)alkyl]piperidine derivatives” (J Med Chem, 1996).

SMILES strings stand for the structures.

In general, Ki refers to the equilibrium dissociation constant of an inhibitor or competing ligand from its target.

For one test, the target named is Glutamate NMDA receptor. Briefly: Binding affinity was tested on Phencyclidine binding assay. In kind it is protein-complex assay. The gist of the method:
(§1)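 [3H]phencyclidine binding to rat hippocampus membranes, with (+)-N-allylnormetazocine (SKF 10,047) defining specific binding. […] Ki via Cheng–Prusoff with Bmax and Kd taken from saturation experiments.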

Test [1] addresses Serotonin 2 (5-HT2) receptor (Rattus norvegicus) (UniProt P30994+P08909+P14842). Kind of test: Percentage specific displacement of radioligand [3H]ketanserin from 5-hydroxytryptamine 2 receptor. In kind it is protein assay. On the set-up: concentration or dose not given beside the values.
The target of test [2] is D(2) dopamine receptor (Rattus norvegicus) (UniProt P61169). Kind of test: (§2) Binding affinity was tested on Dopamine receptor D2 using radioligand [3H]spiroperidol. Further details: concentration or dose not given beside the values. The gist of the method: (§3)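 Rat striatal membranes labelled with [3H]spiroperidol; (+)-butaclamol defined specific binding. […] Ki by Cheng–Prusoff using Bmax and Kd from saturation experiments. Tested as hydrogen oxalate salts (some hydrochlorides); oxalate interference excluded at highest concentration.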
Chain of D(2) dopamine receptor (Rattus norvegicus) (P61169 whole entry): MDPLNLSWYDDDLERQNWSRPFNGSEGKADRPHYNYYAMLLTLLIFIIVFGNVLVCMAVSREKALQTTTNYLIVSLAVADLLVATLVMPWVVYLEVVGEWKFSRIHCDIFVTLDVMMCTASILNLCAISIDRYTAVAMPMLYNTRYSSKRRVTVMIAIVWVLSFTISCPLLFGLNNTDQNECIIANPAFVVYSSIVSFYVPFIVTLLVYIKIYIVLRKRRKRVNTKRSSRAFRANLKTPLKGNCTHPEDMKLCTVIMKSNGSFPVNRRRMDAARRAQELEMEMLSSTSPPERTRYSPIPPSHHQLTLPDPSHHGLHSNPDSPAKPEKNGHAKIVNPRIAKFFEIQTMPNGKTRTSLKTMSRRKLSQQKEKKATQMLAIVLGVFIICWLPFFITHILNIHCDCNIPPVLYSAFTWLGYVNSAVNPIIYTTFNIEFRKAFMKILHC

For test [3], the target named is T1, 5-hydroxytryptamine receptor 1A (Rattus norvegicus, UniProt P19327).
T1 sequence (P19327 whole entry): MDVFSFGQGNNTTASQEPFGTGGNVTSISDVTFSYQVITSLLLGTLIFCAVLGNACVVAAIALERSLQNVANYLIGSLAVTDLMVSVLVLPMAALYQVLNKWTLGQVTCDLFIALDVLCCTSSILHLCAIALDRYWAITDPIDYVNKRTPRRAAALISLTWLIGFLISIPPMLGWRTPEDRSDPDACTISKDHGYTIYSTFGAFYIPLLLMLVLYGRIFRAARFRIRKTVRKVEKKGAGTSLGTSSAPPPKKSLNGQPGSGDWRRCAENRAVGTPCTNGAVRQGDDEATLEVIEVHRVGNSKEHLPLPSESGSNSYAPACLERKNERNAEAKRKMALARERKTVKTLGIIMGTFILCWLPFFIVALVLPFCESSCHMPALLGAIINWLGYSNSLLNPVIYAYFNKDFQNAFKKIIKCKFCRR
Briefly: Binding affinity was tested on 5-hydroxytryptamine 1A receptor using radioligand [3H]5-HT binding assay. A digest of the protocol: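 Six to nine drug concentrations, triplicate samples, two to three independent experiments. IC50 converted to Ki by Cheng–Prusoff, with Kd and Bmax from saturation experiments.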

The target of test [4] is Sigma-1 receptor (Rattus norvegicus). Briefly: Binding affinity was tested on Sigma-1 receptor using radioligand [3H](+)-pentazocine binding assay.
Test [5] concerns the target T2, D(2) dopamine receptor (Rattus norvegicus, UniProt P61169). Briefly: (§4) Binding affinity of compound towards Dopamine receptor D2 was determined in rat striatal homogenate using [3H]- spiperone as radioligand. The gist of the method: as §3
For test [6], the target named is T3, Glutamate NMDA receptor (Rattus norvegicus) (UniProt P35439+Q00959+Q00960+Q00961+Q62645+Q8VHN2+Q9R1M7). Kind of test: Binding affinity of compound was tested on Phencyclidine binding assay. In kind it is protein-complex assay. The gist of the method:
as §1

Test [7] concerns the target T2, D(2) dopamine receptor. Described as §2. The gist of the method:
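Ki by Cheng–Prusoff using Bmax and Kd from saturation experiments. Tested as hydrogen oxalate salts (some hydrochlorides); oxalate interference excluded at highest concentration.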

Test [8] concerns the target Serotonin 2 (5-HT2) receptor (Rattus norvegicus, UniProt P30994+P08909+P14842). Kind of test: Percentage specific displacement of radioligand [3H]-ketanserin from 5-hydroxytryptamine 2 receptor. In kind it is protein assay.
For test [9], the target named is T3, Glutamate NMDA receptor (Rattus norvegicus). Briefly: Percentage specific displacement of radioligand [3H]phencyclidine from Phencyclidine receptor. In kind it is protein-complex assay. A digest of the protocol: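 Rat hippocampus membranes, [3H]phencyclidine radioligand; (+)-N-allylnormetazocine (SKF 10,047) defined specific binding. Percent specific displacement run in triplicate at a single stated compound concentration.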

Test [10] addresses D(2) dopamine receptor (Rattus norvegicus) (UniProt P61169). The test is described as §4. A digest of the protocol:
as §3

Test [11] can be described thus: Binding affinity of compound was tested on Phencyclidine binding assay.

T2 sequence (P61169 whole entry): as the sequence (P61169 whole entry) above
Chain of Serotonin 2 (5-HT2) receptor (Rattus norvegicus) (P08909 whole entry, looked up): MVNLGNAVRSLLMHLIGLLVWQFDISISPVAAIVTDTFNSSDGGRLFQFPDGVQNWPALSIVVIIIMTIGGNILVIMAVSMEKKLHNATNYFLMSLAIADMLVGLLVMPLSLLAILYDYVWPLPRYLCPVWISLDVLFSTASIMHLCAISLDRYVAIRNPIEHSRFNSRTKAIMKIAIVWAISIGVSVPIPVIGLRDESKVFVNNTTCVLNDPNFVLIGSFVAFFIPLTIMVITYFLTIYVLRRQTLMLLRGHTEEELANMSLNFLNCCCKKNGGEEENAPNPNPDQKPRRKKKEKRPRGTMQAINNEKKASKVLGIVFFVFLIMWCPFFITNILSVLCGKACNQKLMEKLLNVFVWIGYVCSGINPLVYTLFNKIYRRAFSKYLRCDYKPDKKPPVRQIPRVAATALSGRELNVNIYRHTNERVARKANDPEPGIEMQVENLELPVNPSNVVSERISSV
Chain of Serotonin 2 (5-HT2) receptor (Rattus norvegicus) (P14842 whole entry, looked up): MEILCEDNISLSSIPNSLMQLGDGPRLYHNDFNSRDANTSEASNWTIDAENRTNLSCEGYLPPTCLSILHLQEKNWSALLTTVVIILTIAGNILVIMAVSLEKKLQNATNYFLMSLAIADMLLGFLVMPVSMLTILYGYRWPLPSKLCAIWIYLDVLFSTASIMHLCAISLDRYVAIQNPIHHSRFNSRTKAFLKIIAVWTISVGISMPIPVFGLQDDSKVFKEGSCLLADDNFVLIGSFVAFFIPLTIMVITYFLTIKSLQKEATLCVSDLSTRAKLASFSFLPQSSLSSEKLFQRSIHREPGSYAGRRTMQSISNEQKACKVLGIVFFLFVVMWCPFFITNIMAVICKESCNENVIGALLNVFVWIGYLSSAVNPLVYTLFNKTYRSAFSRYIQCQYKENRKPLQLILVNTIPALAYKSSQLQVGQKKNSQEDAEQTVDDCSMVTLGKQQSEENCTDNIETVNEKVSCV
Chain of Serotonin 2 (5-HT2) receptor (Rattus norvegicus) (P30994 whole entry, looked up): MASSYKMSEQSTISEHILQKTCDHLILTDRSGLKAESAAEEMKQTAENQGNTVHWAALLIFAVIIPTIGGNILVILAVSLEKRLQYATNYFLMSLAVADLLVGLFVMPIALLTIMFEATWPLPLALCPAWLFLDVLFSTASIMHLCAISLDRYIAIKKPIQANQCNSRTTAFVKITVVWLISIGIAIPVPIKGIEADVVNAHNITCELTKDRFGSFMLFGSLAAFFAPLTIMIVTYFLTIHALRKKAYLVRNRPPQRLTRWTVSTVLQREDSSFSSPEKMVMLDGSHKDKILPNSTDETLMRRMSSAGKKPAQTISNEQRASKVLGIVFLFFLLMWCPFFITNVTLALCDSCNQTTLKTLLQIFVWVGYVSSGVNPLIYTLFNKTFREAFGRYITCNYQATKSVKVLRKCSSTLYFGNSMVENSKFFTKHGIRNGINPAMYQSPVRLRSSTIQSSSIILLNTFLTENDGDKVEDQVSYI

Consider `CCCN(CCC)CCCCC1=CCCc2ccccc21`, for which the Ki at Glutamate NMDA receptor came to 2600 nM; in test [3] it was 357 nM; in test [4], 3.9 nM. Moreover, the Displacement in test [1] stood at 60%; in [2] it was 40%.
In the case of `c1ccc2c(c1)CCCC2CCCCN1CCCCC1` (configuration not stated), the values for the Ki (on Glutamate NMDA receptor; in [3]; in [4]) were 5560 nM, more than 1430 nM and 4.7 nM, respectively. Also, the Displacement in test [1] worked out at 64%; in test [2], 27%.
Regarding `c1ccc2c(c1)CCN(CCCCC1CCCc3ccccc31)C2` (configuration not stated), the inhibitory constant (Ki) was more than 92600 nM at Glutamate NMDA receptor and 3.7 nM in [4].
In the case of `COc1cccc2c1CCCC2CCCN1CCC(Cc2ccccc2)CC1` (configuration not stated), the Ki on Glutamate NMDA receptor was more than 92600 nM; in test [3], less than 0.14 nM; on D(2) dopamine receptor [5] it was 1300 nM.
Regarding `C1=C(CCCCN2CCCCC2)c2ccccc2CC1`, the Displacement is 12% in test [1], 0% in [2] and 92% in test [6]. In addition, the values for the inhibitory constant (Ki) in test [3] and in [4] were more than 1430 nM and 3.9 nM, respectively.
Regarding `COc1cccc2c1CCCC2CCCN1CCCC(C)(C)C1` (configuration not stated), the results for the inhibition constant Ki (at Glutamate NMDA receptor; on D(2) dopamine receptor [7]; in test [3]) were 34.2 nM, more than 10000 nM and 898 nM, respectively.
Turning to `CCCN(CCC)CCCC1CCCc2ccccc21` (configuration not stated), the inhibitory constant (Ki) worked out at 48100 nM on Glutamate NMDA receptor, 400 nM in test [3] and 6.7 nM in test [4]. The Displacement in test [1] amounted to 51%; in test [2], 0%.
`c1ccc(CC2CCN(CCCCC3CCCc4ccccc43)CC2)cc1` (configuration not stated): the inhibition constant Ki at Glutamate NMDA receptor was more than 92600 nM; in test [3], 285 nM; in [4] it was 30 nM.
Consider `COc1cccc2c1CCCC2CCCN1CCCCC1` (configuration not stated), for which the Ki at Glutamate NMDA receptor was 3240 nM; in test [8], more than 5520 nM; at D(2) dopamine receptor [7], more than 1850 nM; in [3], more than 1430 nM.
As to `c1ccc2c(c1)CCCC2CCCN1CCCCC1` (configuration not stated), the values for the Displacement in test [1], in [9] and in test [10] were 21%, 95% and 0%, respectively. Further, the inhibitory constant (Ki) in test [3] was more than 1430 nM.
Consider `CCCN(CCC)CCCCC1CCCc2ccccc21` (configuration not stated), for which the inhibition constant (Ki) at Glutamate NMDA receptor turned out to be 9910 nM; in [3], 200 nM; in [4], 4.7 nM. Moreover, the Displacement in test [1] stood at 66%; in test [2], 31%.
With `CC1(C)CCCN(CCCC2CCCc3cscc32)C1` (configuration not stated), the Ki on Glutamate NMDA receptor was 9.4 nM; in test [3], more than 1430 nM.
Take `c1cc2c(s1)CCCC2CCCN1CCCCC1` (configuration not stated): the Ki at Glutamate NMDA receptor is more than 92600 nM.
The molecule `C=CCN1CCC2c3cc(O)ccc3CC1C2C` (configuration not stated) had an inhibition constant (Ki) in test [11] of 370 nM.
Take `COc1ccc2c(c1)C(CCCN1CCCCC1)CCC2` (configuration not stated): the Ki in [8] is more than 5520 nM; on D(2) dopamine receptor [7], more than 1850 nM; in test [3] it was more than 1430 nM; in [4], 63.2 nM. The Displacement in test [9] was 88%.
Regarding `CC1(C)CCCN(CCCCC2CCCc3ccccc32)C1` (configuration not stated), the inhibition constant Ki is more than 92600 nM at Glutamate NMDA receptor, more than 10000 nM on D(2) dopamine receptor [7], more than 1430 nM in [3] and 0.8 nM in test [4].
